In article PMC7385434 (Science Advances, 2020):

Experiments:
MCF-7 cells = assay: CCK-8 cytotoxicity assay, MCF-7 cells; assay type: cell-based, human; conditions: CCK-8, 24 hours, 10-80 μM, n = 4
[1] = Safety: body weight and H&E of normal tissues during therapy; assay type: in vivo, mouse
How it was run: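 MDA-MB-231-bearing mice were randomized into three groups of three to four. They received test nanoparticles i.v. (200 μl, 200 μM; 2.4 mg/kg) every other day, with peptide-only NPs and PBS as controls. Body weight and tumor volume were recorded every other day. Normal tissues were fixed overnight in 4% paraformaldehyde/PBS, paraffin-embedded, sectioned, H&E-stained and examined by light microscopy.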

[2] = Safety for blood circulation: platelet activity, thrombin, platelet numbers; assay type: in vivo, mouse; conditions: tumor-bearing mice, i.v. 200 μl, 200 μM, up to 5 days
How it was run: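 Tumor-bearing mice received test nanoparticles (200 μl, 200 μM) i.v. Blood was drawn into 3.8% sodium citrate at 0, 1, 4, 24 and 120 h. Platelet-rich plasma was obtained by mixing blood with an equal volume of 2% paraformaldehyde in PBS for 30 min, then centrifuging at 1000 rpm for 10 min. P-selectin was measured by flow cytometry after 30 min with FITC anti-P-selectin mAb. Thrombin was measured by ELISA; platelet counts by flow cytometry.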

HUVECs = assay: CCK-8 cytotoxicity assay, HUVECs; assay type: cell-based, human; conditions: CCK-8, 24 hours, 10-80 μM, n = 4
[3] = Particle size and morphology by TEM and DLS; assay type: physicochemical
How it was run: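 Nanoparticles were formed by quick injection of a 4.0 mM DMSO peptide stock into water (0.5:99.5 v/v), giving 20 μM. They were incubated with CD105 (0.25 μg/ml) for 0, 4 and 8 h, with BSA or no protein as controls. TEM: drops sat on copper mesh 15 min, were blotted, stained 15 min with uranyl acetate, water-washed, air-dried and imaged at 200 kV. DLS was run at 0 and 8 h.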

MDA-MB-231 tumor = assay: In vivo and ex vivo fluorescence imaging of tumor accumulation and retention; parameters: species or system mouse; conditions: 200 μM, n = 3
How it was run: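 MDA-MB-231-bearing BALB/c nude mice received test nanoparticles (200 μl, 200 μM) i.v.; peptide-only NPs and PBS served as controls. Whole-body fluorescence (ex 500 nm, em 520 nm) was imaged at 4, 12, 24, 48 and 72 h. At 72 h, heart, liver, spleen, lung, kidney and tumor were excised for ex vivo fluorescence imaging. Groups had three to four mice.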

[4] = tested on: MDA-MB-231 xenografted tumor; assay: Blood oxygen saturation; assay type: in vivo, mouse; conditions: 4 hours after i.v. injection, 200 μl, 200 μM; n = 30 slices
How it was run: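 MDA-MB-231 tumor-bearing BALB/c mice were anesthetized with isoflurane in a glass box. Test nanoparticles (200 μl, 200 μM) were given i.v.; peptide-only NPs and PBS (200 μl) served as controls. Multispectral optoacoustic tomography read Hb at 715 nm and HbO2 at 850 nm before and 4 h after injection. 3D maps were built from 30 2D slices at 0.1 mm steps. Data are means ± SD; unpaired two-tailed t test.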

tumor growth = conditions: sunitinib at a dose of 8.75 mg/kg; cited from earlier work
[5] = in vivo fluorescence at 4, 12, 24, 48, 72 hours after i.v. 200 μl

Q: What does the source list for BP-FFVLK-AHKHVHHVPVRL [pNPs]?
A: concentration showing good biocompatibility (cell viability) (MCF-7 cells): below 50 μM; acute systemic toxicity by body weight ([1]; i.v. 200 μM, 200 μl every other day, body weight every other day): did not induce acute systematic toxicity; cell necrosis in other (non-tumor) tissues, H&E ([1]; tissues harvested 15 d after treatment): not observed; change in plasma thrombin generation ([2]; ELISA): did not induce obvious changes; change in circulating platelet numbers ([2]; flow cytometry): did not induce obvious changes; change in platelet activity (P-selectin-positive platelets) ([2]; flow cytometry): did not induce obvious changes; concentration showing good biocompatibility (cell viability) (HUVECs): below 50 μM; size during incubation with CD105 (TEM) ([3]; 20 μM with CD105 0.25 μg/ml in water, pNPs at start, apNFs at 4 hours): 30.6 ± 7.1 nm; size by DLS before incubation with CD105 ([3]; 20 μM, 0 hours, multidisperse after CD105 incubation 8 hours): 31.6 nm; diameter (TEM and DLS) ([3]; 20 μM, H2O:DMSO = 99.5:0.5 v/v, freshly prepared): 23.1 ± 5.8 nm; stability of nanoparticles in water ([3]; 20 μM, water with 0.5% DMSO, without CD105, 0 and 8 h, CD, FT-IR, TEM): stable; diameter after incubation with BSA in place of CD105 ([3]; bovine serum albumin replacing CD105, remained particulate): 29.5 ± 5.3 nm; persistence of fluorescence in tumor (MDA-MB-231 tumor; [5]): 72 h; time up to which artificial clots continuously accumulated in tumor (MDA-MB-231 tumor; [5]): 24 h; decrease in sO2 in tumors compared with before injection [4]: 33.8%

Q: With BP-AHKHVHHVPVRL [BA NPs] as the molecule, how does the “tumor fluorescence at 72 hours” value (MDA-MB-231 tumor; in vivo fluorescence after i.v. 200 μl) read?
A: almost disappeared

Q: Which tumor growth inhibition (tumor growth) does the source give for `CCN(CC)CCNC(=O)c1c(C)[nH]c(/C=C2\C(=O)Nc3ccc(F)cc32)c1C` [sunitinib] here?
A: 32%
